From ChEMBL document CHEMBL1208665, “Discovery of new 1,3,5-triazine scaffolds with potent activity against Mycobacterium tuberculosis H37Rv” (Eur J Med Chem, 2010) come the findings set out here.

As a reminder, the MIC is the lowest concentration that inhibits growth of the organism. A lower MIC goes with a more susceptible organism.

Values after ≈ are worked out from the molar mass of the structure shown.

This assay concerns Mycobacterium tuberculosis. As to the kind of experiment: Antimycobacterial activity against Mycobacterium tuberculosis H37Rv […] after 4 weeks. The class given is functional. The essentials:
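Agar-slant dilution against H37Rv. Compounds from 1.0 mg/mL DMSO stock, two-fold serial dilutions, were incorporated into OADC-supplemented medium (2 mL/tube final) and solidified slanted. Inoculum spread on the surface, incubated 37 °C for 4 weeks. Drug-free tubes served as control. MIC is the lowest concentration giving complete growth inhibition relative to the inoculum used.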
`CCNC1CN(c2nc(N3CCCCC3)nc(N3CCOC(NCC)C3)n2)CCO1` (stereo not given) came in with a minimal inhibitory concentration (MIC) of more than 12.5 µg/mL.

In turn, `CN(C)CCNc1nc(NCCN(C)C)nc(N2CCCc3ccccc32)n1` came in with an MIC of more than 12.5 µg/mL.

In turn, `CCNc1nc(NCC)nc(N2CCCc3ccccc32)n1` had an MIC of more than 12.5 µg/mL.

Regarding `CCNc1nc(NCC)nc(N2CCCCC2)n1`, the MIC was more than 12.5 µg/mL.

For the compound `CC(C)(C)Nc1nc(NC(C)(C)C)nc(N2CCCCC2)n1`, the minimum inhibitory concentration (MIC) is more than 12.5 µg/mL.

In the case of `CCCNC1COCCN1c1nc(Nc2nc(SC)cc(-c3cc(OC)c(OC)c(OC)c3)n2)nc(N2CCOCC2NCCC)n1` (stereo not given), the MIC stood at 12.5 µg/mL (≈ 18.6 µM).

Take `CN(C)CCNc1nc(NCCN(C)C)nc(N2CCCCC2)n1`: the MIC was more than 12.5 µg/mL.

Turning to `CCN(CC)CCNc1nc(NCCN(CC)CC)nc(N2CCCCC2)n1`, the MIC is more than 12.5 µg/mL.

Regarding `O=C(NNc1nc(Nc2ccccc2)nc(N2CCCCC2)n1)c1ccncc1`, the MIC is more than 12.5 µg/mL.

Consider `O=C(NNc1nc(Nc2ccccc2)nc(Nc2ccccc2)n1)c1ccncc1`, for which the MIC was more than 12.5 µg/mL.

Compound `COc1ccc(-c2cc(SC)nc(Nc3nc(NCCN(C)C)nc(NCCN(C)C)n3)n2)cc1OC` registered an MIC of 6.25 µg/mL (≈ 11.8 µM).

Compound `CC(C)(C)Nc1nc(NNC(=O)c2ccncc2)nc(Nc2ccccc2)n1` showed an MIC of more than 12.5 µg/mL.

Consider `NN(C(=O)c1ccncc1)c1nc(Nc2ccccc2)nc(N(N)C(=O)c2ccncc2)n1`, for which the MIC is more than 12.5 µg/mL.

`CN1CCN(c2nc(N3CCc4ccccc4C3)nc(N3CCc4ccccc4C3)n2)CC1` showed an MIC of 6.25 µg/mL (≈ 14.2 µM).

In the case of `CC(C)Nc1nc(NC(C)C)nc(N2CCCCC2)n1`, it took 12.5 µg/mL (≈ 44.9 µM) to inhibit growth (MIC).

As to `CCCCNc1nc(NNC(=O)c2ccncc2)nc(N2CCCc3ccccc32)n1`, the MIC worked out at 6.25 µg/mL (≈ 14.9 µM).

As to `CC(C)(C)Nc1nc(NNC(=O)c2ccncc2)nc(N2CCCc3ccccc32)n1`, 3.12 µg/mL (≈ 7.46 µM) was the least that counted as inhibitory (MIC).

On to `CC(C)(C)Nc1nc(NNC(=O)c2ccncc2)nc(N2CCCCC2)n1`, for which it took 6.25 µg/mL (≈ 16.9 µM) to inhibit growth (MIC).

In the case of `O=C(NNc1nc(N2CCCCC2)nc(N2CCCCC2)n1)c1ccncc1`, 6.25 µg/mL (≈ 16.3 µM) was the least that counted as inhibitory (MIC).

For `O=C(NNc1nc(Nc2ccccc2)nc(NC2CCCCC2)n1)c1ccncc1`, the MIC came to 6.25 µg/mL (≈ 15.5 µM).

`CCCCNc1nc(NNC(=O)c2ccncc2)nc(Nc2ccccc2)n1` gave an MIC of 6.25 µg/mL (≈ 16.5 µM).

`CC(C)Nc1nc(NNC(=O)c2ccncc2)nc(Nc2ccccc2)n1` had an MIC of 6.25 µg/mL (≈ 17.2 µM).

Consider `CCN(CC)CCNc1nc(N)nc(Nc2nc(SC)cc(-c3cc(OC)c(OC)c(OC)c3)n2)n1`, for which the MIC is more than 12.5 µg/mL.

In turn, `CCNC1CN(c2nc(Nc3nc(SC)cc(-c4ccc(OC)c(OC)c4)n3)nc(N3CCOC(NCC)C3)n2)CCO1` (stereo not given) yielded an MIC of more than 12.5 µg/mL.

In turn, `CCCNC1COCCN1c1nc(Nc2nc(SC)cc(-c3ccc(OC)c(OC)c3)n2)nc(N2CCOCC2NCCC)n1` (stereo not given) registered an MIC of more than 12.5 µg/mL.

Regarding `CCNC1CN(c2cc(-c3cc(OC)c(OC)c(OC)c3)nc(N)n2)CCO1` (stereo not given), the MIC was more than 12.5 µg/mL.

Compound `CCCNC1COCCN1c1cc(-c2cc(OC)c(OC)c(OC)c2)nc(N)n1` (stereo not given) registered a minimal inhibitory concentration (MIC) of more than 12.5 µg/mL.

As to `CCCCNc1cc(-c2cc(OC)c(OC)c(OC)c2)nc(N)n1`, the MIC was more than 12.5 µg/mL.

With `CCNC1CN(c2nc(N3CCCc4ccccc43)nc(N3CCCc4ccccc43)n2)CCO1` (stereo not given), the MIC is more than 12.5 µg/mL.

As to `CCCNC1COCCN1c1nc(N2CCCc3ccccc32)nc(N2CCCc3ccccc32)n1` (stereo not given), the minimal inhibitory concentration (MIC) was more than 12.5 µg/mL.

In turn, `CC(C)(C)Nc1nc(N2CCCc3ccccc32)nc(N2CCCc3ccccc32)n1` showed an MIC of more than 12.5 µg/mL.

`CN1CCN(c2nc(N3CCCc4ccccc43)nc(N3CCCc4ccccc43)n2)CC1` gave an MIC of more than 12.5 µg/mL.

The compound `CCN(CC)CCNc1nc(N2CCCc3ccccc32)nc(N2CCCc3ccccc32)n1` came in with an MIC of more than 12.5 µg/mL.

`c1ccc2c(c1)CCCN2c1nc(N2CCOCC2)nc(N2CCCc3ccccc32)n1` displayed an MIC of more than 12.5 µg/mL.

Turning to `CCCNC1COCCN1c1nc(N2CCc3ccccc3C2)nc(N2CCc3ccccc3C2)n1` (stereo not given), the minimal inhibitory concentration (MIC) was more than 12.5 µg/mL.

Compound `CC(C)(C)Nc1nc(N2CCc3ccccc3C2)nc(N2CCc3ccccc3C2)n1` had an MIC of more than 12.5 µg/mL.

With `CCN(CC)CCNc1nc(N2CCc3ccccc3C2)nc(N2CCc3ccccc3C2)n1`, the minimal inhibitory concentration (MIC) was more than 12.5 µg/mL.

On to `c1ccc2c(c1)CCN(c1nc(N3CCOCC3)nc(N3CCc4ccccc4C3)n1)C2`, for which the MIC was more than 12.5 µg/mL.

On to `CCCNc1nc(NCCC)nc(N2CCCc3ccccc32)n1`, for which the MIC is more than 12.5 µg/mL.

With `CC(C)Nc1nc(NC(C)C)nc(N2CCCc3ccccc32)n1`, the MIC is more than 12.5 µg/mL.

In turn, `CC(C)(C)Nc1nc(NC(C)(C)C)nc(N2CCCc3ccccc32)n1` returned an MIC of more than 12.5 µg/mL.

As for `CCN(CC)CCNc1nc(NCCN(CC)CC)nc(N2CCCc3ccccc32)n1`, the MIC is more than 12.5 µg/mL.

In turn, `CCN1CCN(c2nc(Nc3nc(SC)cc(-c4ccc(OC)c(OC)c4)n3)nc(N3CCN(CC)CC3)n2)CC1` returned an MIC of 12.5 µg/mL (≈ 21.5 µM).

`COc1cc(-c2cc(N3CCN(C)CC3)nc(N)n2)cc(OC)c1OC` came in with an MIC of more than 12.5 µg/mL.

`CCCNc1nc(NCCC)nc(Nc2nc(SC)cc(-c3cc(OC)c(OC)c(OC)c3)n2)n1` yielded an MIC of more than 12.5 µg/mL.

Turning to `COc1cc(-c2cc(SC)nc(Nc3nc(N4CCOCC4)nc(N4CCOCC4)n3)n2)cc(OC)c1OC`, the MIC was more than 12.5 µg/mL.

For `CCCNc1nc(NCCC)nc(Nc2nc(SC)cc(-c3ccc(OC)c(OC)c3)n2)n1`, the minimal inhibitory concentration (MIC) was more than 12.5 µg/mL.

Consider `COc1cc(-c2cc(N3CCOCC3)nc(N)n2)cc(OC)c1OC`, for which the minimal inhibitory concentration (MIC) was more than 12.5 µg/mL.

`CCN1CCN(c2nc(Nc3nc(SC)cc(-c4cc(OC)c(OC)c(OC)c4)n3)nc(N3CCN(CC)CC3)n2)CC1`: the MIC stood at 12.5 µg/mL (≈ 20.5 µM).

Consider `COc1cc(-c2cc(SC)nc(Nc3nc(N4CCN(C)CC4)nc(N4CCN(C)CC4)n3)n2)cc(OC)c1OC`, for which the MIC is 12.5 µg/mL (≈ 21.5 µM).

In the case of `COc1ccc(-c2cc(SC)nc(Nc3nc(N4CCN(C)CC4)nc(N4CCN(C)CC4)n3)n2)cc1OC`, the MIC is more than 12.5 µg/mL.

Compound `CCN(CC)CCNc1nc(NCCN(CC)CC)nc(Nc2nc(SC)cc(-c3ccc(OC)c(OC)c3)n2)n1` registered an MIC of 6.25 µg/mL (≈ 10.7 µM).

`COc1ccc(-c2cc(SC)nc(Nc3nc(NC(C)(C)C)nc(NC(C)(C)C)n3)n2)cc1OC`: the MIC was found to be 6.25 µg/mL (≈ 12.5 µM).

`COc1ccc(-c2cc(SC)nc(Nc3nc(N4CCCCC4)nc(N4CCCCC4)n3)n2)cc1OC` came in with an MIC of more than 12.5 µg/mL.

Consider `COc1ccc(-c2cc(SC)nc(Nc3nc(NC(C)C)nc(NC(C)C)n3)n2)cc1OC`, for which it took 12.5 µg/mL (≈ 26.6 µM) to inhibit growth (MIC).

In the case of `COc1ccc(-c2cc(SC)nc(Nc3nc(N4CCOCC4)nc(N4CCOCC4)n3)n2)cc1OC`, the MIC is more than 12.5 µg/mL.

In turn, `COc1cc(-c2cc(N3CCCCC3)nc(N)n2)cc(OC)c1OC` returned an MIC of more than 12.5 µg/mL.

Consider `CCN(CC)CCNc1cc(-c2cc(OC)c(OC)c(OC)c2)nc(N)n1`, for which the MIC is more than 12.5 µg/mL.

In the case of `COc1cc(-c2cc(SC)nc(Nc3nc(N4CCCCC4)nc(N4CCCCC4)n3)n2)cc(OC)c1OC`, the MIC was determined as 6.25 µg/mL (≈ 11.3 µM).

`CCCCNc1nc(NCCCC)nc(Nc2nc(SC)cc(-c3cc(OC)c(OC)c(OC)c3)n2)n1` registered a minimum inhibitory concentration (MIC) of more than 12.5 µg/mL.
